pIC50, pKi: −log10 of the molar value.
Legend:
[1] = Inhibition of nAChR-mediated nicotine-evoked [3H]DA release in superfused rat striatal slices
In short: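 Superfused rat striatal slices, [3H]DA overflow evoked by 10 μM S(-)-nicotine after 36 min analogue pre-exposure, superfusion continued 36 min. Full concentration range 1 nM to 10 μM. IC50 from iterative nonlinear least-squares curve fitting; 4–5 independent experiments, each in duplicate.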

[2] = target: Neuronal acetylcholine receptor subunit alpha-7 (Rattus norvegicus, UniProt Q05941); test: Displacement of [3H]methyllycaconitine from alpha7 nAChR in rat brain membrane; format: cell membranes
Neuronal acetylcholine receptor subunit alpha-7, sequence (Q05941 whole entry, the tested form may be a part): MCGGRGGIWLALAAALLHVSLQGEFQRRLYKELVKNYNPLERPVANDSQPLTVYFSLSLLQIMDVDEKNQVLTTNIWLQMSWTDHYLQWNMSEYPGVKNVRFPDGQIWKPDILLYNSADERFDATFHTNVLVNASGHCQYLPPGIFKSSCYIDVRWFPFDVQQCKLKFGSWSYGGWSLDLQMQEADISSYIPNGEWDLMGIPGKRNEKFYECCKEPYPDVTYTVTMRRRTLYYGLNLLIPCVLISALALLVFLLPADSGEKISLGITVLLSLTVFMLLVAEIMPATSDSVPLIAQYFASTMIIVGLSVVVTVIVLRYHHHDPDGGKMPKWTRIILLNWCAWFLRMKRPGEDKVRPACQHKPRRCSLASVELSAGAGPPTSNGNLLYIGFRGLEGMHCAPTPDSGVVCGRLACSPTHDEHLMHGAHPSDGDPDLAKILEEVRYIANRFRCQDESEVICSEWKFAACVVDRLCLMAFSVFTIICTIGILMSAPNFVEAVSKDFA

[3] = species on record: Rattus norvegicus; test: Inhibition of nAChR-mediated nicotine-evoked [3H]DA release in superfused rat striatal slices at 100 nM
In short: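 Rat striatal slices, preloaded with [3H]DA, superfused 36 min with or without 100 nM analogue, then 36 min more with 10 μM S(-)-nicotine added. Inhibition expressed as percent of the nicotine-evoked [3H]DA overflow without analogue. At least three independent experiments, each in duplicate.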

[4] = target: Neuronal acetylcholine receptor subunit alpha-7 (Rattus norvegicus) (UniProt Q05941); test: Displacement of [3H]methyllycaconitine from alpha7 nAChR in rat brain membrane at 100 nM; format: cell membranes
Neuronal acetylcholine receptor subunit alpha-7 (Rattus norvegicus), sequence (Q05941 whole entry): as the sequence (Q05941 whole entry, the tested form may be a part) above
In short: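 Whole rat brain membranes, [3H]MLA binding at 2.5 nM radioligand; nonspecific binding defined with 10 μM nicotine. Analogue tested at a 100 nM probe concentration. Inhibition expressed as percent of radioligand binding without analogue. At least three independent experiments, each in duplicate.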

[5] = target: Neuronal acetylcholine receptor; alpha4/beta2 (Rattus norvegicus) (UniProt P09483+P12390); test: Displacement of [3H]nicotine from alpha4beta2 nAChR in rat brain membrane at 100 nM; format: cell membranes
In short: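 Whole rat brain membranes, [3H]nicotine binding at 3 nM radioligand; nonspecific binding defined with 10 μM […]. Analogue tested at a 100 nM probe concentration. Inhibition expressed as percent of radioligand binding without analogue. At least three independent experiments, each in duplicate.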

| SMILES | pIC50 [1] | pKi [2] | inhibition [3] | Activity [4] | Activity [5] |
| --- | --- | --- | --- | --- | --- |
| Cc1ccc[n+](CCCCCCCCCCCC[n+]2cccc(C)c2)c1 | 8.70 | < 4.00 |  |  |  |
| c1ccc2c[n+](CCCCCc3cc(CCCCC[n+]4ccc5ccccc5c4)c(CCCCC[n+]4ccc5ccccc5c4)cc3CCCCC[n+]3ccc4ccccc4c3)ccc2c1 | 7.25 |  | 63% | 24% | 6.5% |
| C(#Cc1cc(C#CCCC[n+]2cccc(Cc3ccccc3)c2)c(C#CCCC[n+]2cccc(Cc3ccccc3)c2)cc1C#CCCC[n+]1cccc(Cc2ccccc2)c1)CCC[n+]1cccc(Cc2ccccc2)c1 |  |  | 17% | 53% | 2.9% |
| Cc1cc(C)c[n+](CCCCCc2cc(CCCCC[n+]3cc(C)cc(C)c3)c(CCCCC[n+]3cc(C)cc(C)c3)cc2CCCCC[n+]2cc(C)cc(C)c2)c1 |  |  | 45% | 15% | 3.7% |
| c1ccc(-c2ccc[n+](CCCCCc3cc(CCCCC[n+]4cccc(-c5ccccc5)c4)c(CCCCC[n+]4cccc(-c5ccccc5)c4)cc3CCCCC[n+]3cccc(-c4ccccc4)c3)c2)cc1 |  |  | 19% | 33% | 6.6% |
| C(#Cc1cc(C#CCCC[n+]2ccc3c(c2)CCCC3)c(C#CCCC[n+]2ccc3c(c2)CCCC3)cc1C#CCCC[n+]1ccc2c(c1)CCCC2)CCC[n+]1ccc2c(c1)CCCC2 |  |  | 24% | 17% | 9.7% |
| Cc1ccc[n+](CCCC#Cc2cc(C#CCCC[n+]3cccc(C)c3)c(C#CCCC[n+]3cccc(C)c3)cc2C#CCCC[n+]2cccc(C)c2)c1 |  |  | 16% | 18% | 11% |
| OCCCc1ccc[n+](CCCC#Cc2cc(C#CCCC[n+]3cccc(CCCO)c3)c(C#CCCC[n+]3cccc(CCCO)c3)cc2C#CCCC[n+]2cccc(CCCO)c2)c1 |  |  | 41% | 5.7% | 0% |
| Cc1cc[n+](CCCC#Cc2cc(C#CCCC[n+]3ccc(C)c(C)c3)c(C#CCCC[n+]3ccc(C)c(C)c3)cc2C#CCCC[n+]2ccc(C)c(C)c2)cc1C |  |  | 17% | 0.6% | 9.8% |
| C(#Cc1cc(C#CCCC[n+]2cccc(-c3ccccc3)c2)c(C#CCCC[n+]2cccc(-c3ccccc3)c2)cc1C#CCCC[n+]1cccc(-c2ccccc2)c1)CCC[n+]1cccc(-c2ccccc2)c1 |  |  | 37% | 53% | 0.3% |
| CN1CCC[C@H]1c1ccc[n+](CCCC#Cc2cc(C#CCCC[n+]3cccc([C@@H]4CCCN4C)c3)c(C#CCCC[n+]3cccc([C@@H]4CCCN4C)c3)cc2C#CCCC[n+]2cccc([C@@H]3CCCN3C)c2)c1 |  |  | 31% | 15% | 38% |
| OCCCc1ccc[n+](CCCCCc2cc(CCCCC[n+]3cccc(CCCO)c3)c(CCCCC[n+]3cccc(CCCO)c3)cc2CCCCC[n+]2cccc(CCCO)c2)c1 | 8.47 |  | 64% | 20% | 9.6% |
| c1ccc(Cc2ccc[n+](CCCCCc3cc(CCCCC[n+]4cccc(Cc5ccccc5)c4)c(CCCCC[n+]4cccc(Cc5ccccc5)c4)cc3CCCCC[n+]3cccc(Cc4ccccc4)c3)c2)cc1 | 7.55 |  | 54% | 16% | 13% |
| Cc1cc[n+](CCCCCc2cc(CCCCC[n+]3ccc(C)cc3)c(CCCCC[n+]3ccc(C)cc3)cc2CCCCC[n+]2ccc(C)cc2)cc1 |  |  | 46% | 8% | 12% |
| Cc1ccc[n+](CCCC#Cc2cc(C#CCCC[n+]3cccc(C)c3)cc(C#CCCC[n+]3cccc(C)c3)c2)c1 | 9.70 |  | 40% | 0% | 10% |
| CN1CCC[C@H]1c1ccc[n+](CCCCCc2cc(CCCCC[n+]3cccc([C@@H]4CCCN4C)c3)c(CCCCC[n+]3cccc([C@@H]4CCCN4C)c3)cc2CCCCC[n+]2cccc([C@@H]3CCCN3C)c2)c1 |  |  | 43% | 26% | 7.4% |
| Cc1cc[n+](CCCCCc2cc(CCCCC[n+]3ccc(C)c(C)c3)c(CCCCC[n+]3ccc(C)c(C)c3)cc2CCCCC[n+]2ccc(C)c(C)c2)cc1C |  |  | 36% | 18% | 0.5% |
| Cc1ccc[n+](CCCCCc2cc(CCCCC[n+]3cccc(C)c3)c(CCCCC[n+]3cccc(C)c3)cc2CCCCC[n+]2cccc(C)c2)c1 |  |  | 8% | 12% | 12% |
| Cc1cc[n+](CCCC#Cc2cc(C#CCCC[n+]3ccc(C)cc3)c(C#CCCC[n+]3ccc(C)cc3)cc2C#CCCC[n+]2ccc(C)cc2)cc1 |  |  | 35% | 3% | 24% |
| C(#Cc1cc(C#CCCC[n+]2ccc3ccccc3c2)c(C#CCCC[n+]2ccc3ccccc3c2)cc1C#CCCC[n+]1ccc2ccccc2c1)CCC[n+]1ccc2ccccc2c1 |  |  | 39% | 4.9% | 0% |
| c1c(CCCCC[n+]2ccc3c(c2)CCCC3)c(CCCCC[n+]2ccc3c(c2)CCCC3)cc(CCCCC[n+]2ccc3c(c2)CCCC3)c1CCCCC[n+]1ccc2c(c1)CCCC2 |  |  | 27% | 27% | 0.9% |
| Cc1cc(C)c[n+](CCCC#Cc2cc(C#CCCC[n+]3cc(C)cc(C)c3)c(C#CCCC[n+]3cc(C)cc(C)c3)cc2C#CCCC[n+]2cc(C)cc(C)c2)c1 |  |  | 12% | 3.9% | 0% |
